Consider seven compounds from ChEMBL document CHEMBL4219134, “Xanthone derivatives as phosphoglycerate mutase 1 inhibitors: Design, synthesis, and biological evaluation” (Bioorg Med Chem, 2018).

Test [1] concerns the target L-lactate dehydrogenase (Homo sapiens) (UniProt V9HWB9). As to the kind of experiment: Inhibition of LDH (unknown origin) at 5 uM using 2-PG relative to control. Put shortly:
(§1)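 PGAM1 omitted to test the downstream coupling enzymes. Compound (0.5 mM stock) preincubated 2 min at room temperature in 50 mM Tris pH 8.0. OD340 decrease read; inhibition ratio at 5 µM.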

Another test deals with MCF7. As to the kind of experiment: Antiproliferative activity against human MCF7 cells after 72 hrs by MTT assay. The class given is functional, cell-based. The following applies: MCF7, 72 h. Put shortly: (§2)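 MTT assay: 2 × 10^3 cells per well, cultured 24 h at 37 °C. Compound then added for 72 h at 37 °C, followed by 0.5 mg mL-1 MTT for 4 h. Formazan dissolved in DMSO and absorbance read at 570 nm. IC50 from triplicate experiments, mean ± sd.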

Test [2] deals with PANC-1. The experiment in a line: Antiproliferative activity against human PANC1 cells after 72 hrs by MTT assay. The class given is functional, cell-based. The following applies: PANC-1, 72 h. Put shortly: as §2
The species entered for test [3] is Homo sapiens. As to the kind of experiment: Inhibition of pyruvate kinase (unknown origin) at 5 uM using 2-PG relative to control. Put shortly:
as §1

Test [4] deals with NCI-H1299. The experiment in a line: Antiproliferative activity in human H1299 cells. The class given is functional, cell-based.
For test [5], the species on record is Homo sapiens. The experiment in a line: Inhibition of enolase (unknown origin) at 5 uM using 2-PG relative to control. The method in brief:
as §1

For test [6], the target named is T1, Phosphoglycerate mutase 1 (Homo sapiens, UniProt P18669). The experiment in a line: Inhibition of recombinant PGAM1 (unknown origin) using 3-PG as substrate preincubated for 2 mins followed by substrate addition. Put shortly:
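Recombinant PGAM1 plus compound (DMSO) in 50 mM Tris pH 8.0, preincubated 2 min at room temperature. Started with 3PG (200 mM stock); NADH oxidation read as OD340 decrease. IC50 from triplicates, mean ± sd.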

Test [7] has as its system NCI-H1299. As to the kind of experiment: Antiproliferative activity against human H1299 cells after 72 hrs by MTT assay. The format is functional, cell-based. As to conditions: NCI-H1299, 72 h. Put shortly:
as §2

The subject of test [8] is NCI-H1299. As to the kind of experiment: Potency index, ratio of PGMI-004A IC50 to test compound IC50 for antiproliferative activity against human H1299 cells. The format is functional.
Test [9] deals with NCI-H1299. The experiment in a line: Antiproliferative activity against human H1299 cells at 40 uM after 72 hrs by MTT assay relative to control. The format is functional. The following applies: NCI-H1299, 72 h. Put shortly:
(§3)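 MTT format: 2 × 10^3 cells per well, seeded 24 h, then compound for 72 h at 37 °C. 0.5 mg mL-1 MTT for 4 h, DMSO solubilization, A570. Inhibition ratio recorded at the top tested concentration: 40 µM for H1299, 200 µM for PANC-1.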

The target of test [10] is L-lactate dehydrogenase (Homo sapiens) (UniProt V9HWB9). As to the kind of experiment: Inhibition of LDH (unknown origin) at 0.625 uM using 2-PG relative to control. Put shortly: (§4)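 Counter-screen of the coupled downstream enzymes without PGAM1. Compound was preincubated 2 min at room temperature in 50 mM Tris pH 8.0. The reaction was started with 2PG (200 mM stock), and the NADH oxidation decrease was read at 340 nm.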

Test [11] deals with T1, Phosphoglycerate mutase 1. The experiment in a line: Inhibition of recombinant human His-tagged PGAM1 expressed in Escherichia coli BL21 competent cells by multiple enzymes coupled assay measuring NADH oxidation at 340 nm.
The species named for test [12] is Homo sapiens. As to the kind of experiment: Inhibition of pyruvate kinase (unknown origin) at 0.625 uM using 2-PG relative to control. The method in brief:
as §4

Test [13] concerns NCI-H1299. As to the kind of experiment: Antiproliferative activity in human NCI-H1299 cells after 72 hrs. The format is functional, cell-based. The following applies: NCI-H1299, 72 h. The method in brief:
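MTT assay: 2 × 10^3 cells per well were seeded and cultured 24 h at 37 °C. Inhibitor was added and cells were incubated 72 h at 37 °C. MTT was then added at 0.5 mg/mL for 4 h at 37 °C, followed by DMSO solubilisation and absorbance reading at 570 nm. IC50 is reported as mean ± sd of triplicates.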

Test [14] is filed under the species Homo sapiens. The experiment in a line: Inhibition of enolase (unknown origin) at 0.625 uM using 2-PG relative to control. The method in brief: as §4
Test [15] concerns the target T1, Phosphoglycerate mutase 1. As to the kind of experiment: Inhibition of PGAM1 in human MDA-MB-231 cells using 3-PGA as substrate after 2 hrs in by UV-vis spectrophotometric method. The class given is cell-based.
Test [16] relates to PANC-1. The experiment in a line: Antiproliferative activity against human PANC1 cells at 200 uM after 72 hrs by MTT assay relative to control. The class given is functional. The following applies: PANC-1, 72 h. The method in brief:
as §3

The subject of test [17] is PANC-1. As to the kind of experiment: Antiproliferative activity against PGAM1 knockdown human PANC1 cells after 72 hrs by MTT assay. The following applies: PANC-1, 72 h. The format is functional, cell-based. Put shortly:
as §2

The test system of test [18] is PANC-1. As to the kind of experiment: Antiproliferative activity against PGAM1 overexpessed human PANC1 cells after 72 hrs by MTT assay. The format is functional, cell-based. As to conditions: PANC-1, 72 h. The method in brief: as §2

The structures appear in SMILES notation.

T1 sequence (P18669 whole entry): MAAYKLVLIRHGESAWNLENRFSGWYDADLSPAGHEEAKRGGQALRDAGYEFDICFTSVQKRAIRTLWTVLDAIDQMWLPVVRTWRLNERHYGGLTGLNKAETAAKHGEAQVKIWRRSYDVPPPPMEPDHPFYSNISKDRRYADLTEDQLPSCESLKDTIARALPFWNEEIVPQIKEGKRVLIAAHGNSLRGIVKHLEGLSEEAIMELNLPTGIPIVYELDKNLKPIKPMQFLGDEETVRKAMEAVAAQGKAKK

With `O=C1c2ccccc2C(=O)c2c1cc(S(=O)(=O)Nc1ccc(C(F)(F)F)cc1)c(O)c2O`, the inhibition (in test [1]; in the test listed under Homo sapiens [3]; in the test listed under Homo sapiens [5]) was 38% each time. The IC50 in the test on MCF7 was greater than 40 µM; in the test with PANC-1 [2], 32 µM; in the test with NCI-H1299 [4], 25.6 to 26 µM.

For `O=c1c2c(O)cccc2oc2cc(NS(=O)(=O)c3ccc(N4CCCC4)cc3)c(O)c(O)c12`, the inhibition (in [1]; in the test listed under Homo sapiens [3]; in the test listed under Homo sapiens [5]) was 4% each time. For the same compound, the IC50 with MCF7 is greater than 200 µM; in the test on PANC-1 [2], 137 µM; in [6], 2700 nM; in the test on NCI-H1299 [7] it was 5 µM. The “Ratio IC50” value in the test on NCI-H1299 [8] was found to be 5.

Consider `O=c1c2c(O)cccc2oc2cc(NS(=O)(=O)c3ccc(Br)cc3)c(O)c(O)c12`, for which the inhibition (in [1]; in the test filed under Homo sapiens [3]; in the test filed under Homo sapiens [5]) was 6% throughout. Also, the IC50 is 6.8 µM in the test with MCF7, greater than 200 µM in the test on PANC-1 [2], 2900 nM in test [6] and greater than 40 µM with NCI-H1299 [7]. For the same compound, the inhibition at 40 µM with NCI-H1299 [9] is less than 50%.

`O=C(O[C@@H]1Cc2c(O)cc(O)cc2O[C@@H]1c1cc(O)c(O)c(O)c1)c1cc(O)c(O)c(O)c1` [EPIGALOCATECHIN GALLATE]: the inhibition (in test [10]; in the test listed under Homo sapiens [12]; in the test filed under Homo sapiens [14]) was 63% throughout. For the same compound, the IC50 in [11] is 490 nM; in the test on NCI-H1299 [13], greater than 80 µM.

For the compound `C#CCCCC(=O)OC(C)(C)[C@H]1CC[C@]2(CO2)[C@@H](OC(=O)N[C@@H](Cc2c[nH]c3ccccc23)C(=O)OCc2ccccc2)C1`, the IC50 in [15] came to 33 µM.

`O=c1c2c(O)cccc2oc2cc(NS(=O)(=O)c3ccccc3)c(O)c(O)c12`: the inhibition (in [1]; in the test listed under Homo sapiens [3]; in the test filed under Homo sapiens [5]) was 6% in each case. Also, the concentration for half-maximal inhibition (IC50) with MCF7 is 113 µM; in the test on PANC-1 [2], greater than 200 µM; in [6], 2800 nM; in the test with NCI-H1299 [7], 59 µM. Moreover, the inhibition at 200 µM in the test on PANC-1 [16] was less than 50%.

For the compound `O=c1c2c(O)cccc2oc2cc(NS(=O)(=O)c3cc(C(F)(F)F)ccc3C(F)(F)F)c(O)c(O)c12`, the inhibition (in test [1]; in the test listed under Homo sapiens [3]; in the test filed under Homo sapiens [5]) was 2% in each case. For the same compound, the IC50 was found to be 15.8 µM in the test on MCF7; 10.5 µM in the test with PANC-1 [2]; 6300 nM in test [6]; 42.8 µM in the test with PANC-1 [17]; 25 µM in the test on PANC-1 [18]; 16.8 µM with NCI-H1299 [7].
